Measurements as given in ChEMBL document CHEMBL1136139, “The design, synthesis and evaluation of novel HIV-1 protease inhibitors with high potency against PI-resistant viral strains” (Bioorg Med Chem Lett, 2003).

Tests used:
[1] = Oral bioavailability after peroral administration at 50 mpk in Rat; type: ADME, organism-based; conditions: in vivo, 50 mg/kg
Summary of the method: (§1)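 Rats were dosed orally across 10–160 mg/kg (10, 20, 50, 160). The 10 mg/kg oral arm was paired with 5 mg/kg intravenous dosing. Cmax, AUC, half-life, plasma clearance (mL/min/kg) and bioavailability (%) were determined at each oral dose.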

Rhesus monkey [2] = experiment: Plasma clearance after peroral administration at 10 mpk in Rhesus; type: ADME, organism-based, Macaca mulatta; conditions: in vivo, po, 10 mg/kg
Summary of the method: (§2)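 Rhesus monkeys were given 10 mg/kg orally and 2 mg/kg intravenously. Cmax, half-life, AUC, plasma clearance (mL/min/kg) and bioavailability (%) were taken from plasma concentration profiles.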

[3] = Cmax was determine after peroral administration at 10 mpk in Rhesus; type: ADME, organism-based, Macaca mulatta; design: dose 10 mpk, route oral; conditions: rhesus monkey, in vivo, po, 10 mg/kg; summary of the method: as §2
Rattus norvegicus [4] = experiment: Plasma clearance after peroral administration at 10 mpk in Rat; type: ADME, organism-based; conditions: in vivo, po, 10 mg/kg; summary of the method: as §1
[5] = In vitro intrinsic clearance in human liver microsome; type: ADME; conditions: liver microsomes
Summary of the method: (§3)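 The compound was incubated with liver microsomes from rat, dog, rhesus and human. Metabolic stability was expressed as intrinsic clearance scaled to mL/min/kg.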

Cytochrome P450 2C9 = Cytochrome P450 2C9 (Homo sapiens, UniProt P11712); experiment: Inhibition of human liver microsome Cytochrome P450 2C9; type: ADME, microsomes
MT4 [6] = experiment: Ability to inhibit spread of viral infection in MT-4 human T-lymphoidcell infected by PI-resistant HIV-1 (strain Q-60C); type: functional; conditions: read-out: CIC95
Summary of the method: (§4)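 MT4 human T-lymphoid cells infected with HIV-1, either wild-type NL4-3 or engineered PI-resistant constructs (4X, K-60C, V-18C, Q-60C) carrying varied patterns of multiple PI resistance mutations; spread of infection in culture followed. Value is CIC95, the compound concentration inhibiting at least 95% of infectious viral spread relative to untreated virus control culture.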

[7] = Intrinsic clearance in rat liver microsome; type: ADME; conditions: liver microsomes; summary of the method: as §3
[8] = Cmax was determine after peroral administration at 10 mpk in dog; type: ADME, organism-based, Canis lupus familiaris; design: dose 10 mpk, route oral; conditions: in vivo, po, 10 mg/kg
Summary of the method: (§5)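 Dogs dosed both intravenously (2 mg/kg) and orally (10 mg/kg). Cmax, half-life, plasma clearance (mL/min/kg) and oral bioavailability (%) were derived from plasma drug levels. The study was IACUC-approved.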

MT4 [9] = experiment: Ability to inhibit spread of viral infection in MT-4 human T-lymphoidcell infected by PI-resistant HIV-1 (strain V-18C); type: functional; conditions: read-out: CIC95; summary of the method: as §4
Rattus norvegicus [10] = experiment: Area under curve was determine after peroral administration at 10 mpk in Rat; type: ADME, organism-based; conditions: in vivo, po, 10 mg/kg; summary of the method: as §1
Cytochrome P450 3A4 = Cytochrome P450 3A4 (Homo sapiens, UniProt P08684); experiment: Inhibition of human liver microsome Cytochrome P450 3A4
[11] = Area under curve was determine after peroral administration at 160 mpk in Rat; type: ADME, organism-based; conditions: in vivo, po, 160 mg/kg; summary of the method: as §1
[12] = Oral bioavailability in Rhesus monkey (dose 10 mg/kg p.o.); type: ADME, organism-based, Macaca mulatta; conditions: in vivo; summary of the method: as §2
[13] = Area under curve was determine after peroral administration at 50 mpk in Rat; type: ADME, organism-based; conditions: in vivo, po, 50 mg/kg; summary of the method: as §1
[14] = Oral bioavailability after peroral administration at 20 mpk in Rat; type: ADME, organism-based; conditions: in vivo, 20 mg/kg; summary of the method: as §1
MT4 [15] = experiment: Ability to inhibit spread of viral infection in MT-4 human T-lymphoidcell infected by wild-type HIV-1(strain NL4-3); type: functional; conditions: read-out: CIC95; summary of the method: as §4
[16] = Cmax was determine after peroral administration at 10 mpk in Rat; type: ADME, organism-based; design: dose 10 mpk, route oral; conditions: in vivo, po, 10 mg/kg; summary of the method: as §1
[17] = Half life period was determine after peroral administration at 10 mpk in Rhesus; type: ADME, organism-based, Macaca mulatta; conditions: rhesus monkey, in vivo, po, 10 mg/kg; summary of the method: as §2
[18] = Intrinsic clearance in dog liver microsome; type: ADME, Canis lupus familiaris; conditions: liver microsomes; summary of the method: as §3
[19] = Cmax was determine after peroral administration at 160 mpk in Rat; type: ADME, organism-based; design: dose 160 mpk, route oral; conditions: in vivo, po, 160 mg/kg; summary of the method: as §1
[20] = Plasma clearance after peroral administration at 10 mpk in dog; type: ADME, organism-based, Canis lupus familiaris; conditions: po, 10 mg/kg, read-out: Clp; summary of the method: as §5
[21] = Half life period was determine after peroral administration at 10 mpk in dog; type: ADME, organism-based, Canis lupus familiaris; conditions: in vivo, po, 10 mg/kg; summary of the method: as §5
[22] = Oral bioavailability after peroral administration at 10 mpk in Rat; type: ADME, organism-based; conditions: in vivo, 10 mg/kg; summary of the method: as §1
[23] = Oral bioavailability after peroral administration at 160 mpk in Rat; type: ADME, organism-based; conditions: in vivo, 160 mg/kg; summary of the method: as §1
[24] = Intrinsic clearance in Rhesus liver microsome; type: ADME, Macaca mulatta; conditions: rhesus monkey, liver microsomes; summary of the method: as §3
[25] = Cmax was determine after peroral administration at 50 mpk in Rat; type: ADME, organism-based; design: dose 50 mpk, route oral; conditions: in vivo, po, 50 mg/kg; summary of the method: as §1
[26] = Oral bioavailability in dog (dose 10 mg/kg); type: ADME, organism-based, Canis lupus familiaris; conditions: in vivo; summary of the method: as §5
[27] = Half life period was determine after peroral administration at 10 mpk in Rat; type: ADME, organism-based; conditions: in vivo, po, 10 mg/kg; summary of the method: as §1
MT4 [28] = experiment: Ability to inhibit spread of viral infection in MT-4 human T-lymphoidcell infected by PI-resistant HIV-1 (strain K-60C); type: functional; conditions: read-out: CIC95; summary of the method: as §4
[29] = molecular target: Human immunodeficiency virus type 1 protease (Human immunodeficiency virus 1, UniProt Q72874); experiment: Inhibitory activity against HIV-1 Protease
[30] = Area under curve was determine after peroral administration at 20 mpk in Rat; type: ADME, organism-based; conditions: in vivo, po, 20 mg/kg; summary of the method: as §1
Cytochrome P450 2D6 = Cytochrome P450 2D6 (Homo sapiens, UniProt P10635); experiment: Inhibition of human liver microsome Cytochrome P450 2D6; type: ADME, microsomes
Rhesus monkey [31] = experiment: Area under curve was determine after peroral administration at 10 mpk in Rhesus; type: ADME, organism-based, Macaca mulatta; conditions: in vivo, po, 10 mg/kg; summary of the method: as §2
[32] = Cmax was determine after peroral administration at 20 mpk in Rat; type: ADME, organism-based; design: dose 20 mpk, route oral; conditions: in vivo, po, 20 mg/kg; summary of the method: as §1
MT4 [33] = experiment: Ability to inhibit spread of viral infection in MT-4 human T-lymphoidcell infected by PI-resistant HIV-1 (strain 4X Virus); type: functional; conditions: read-out: CIC95; summary of the method: as §4

Sequence of Cytochrome P450 2D6 (P10635 whole entry): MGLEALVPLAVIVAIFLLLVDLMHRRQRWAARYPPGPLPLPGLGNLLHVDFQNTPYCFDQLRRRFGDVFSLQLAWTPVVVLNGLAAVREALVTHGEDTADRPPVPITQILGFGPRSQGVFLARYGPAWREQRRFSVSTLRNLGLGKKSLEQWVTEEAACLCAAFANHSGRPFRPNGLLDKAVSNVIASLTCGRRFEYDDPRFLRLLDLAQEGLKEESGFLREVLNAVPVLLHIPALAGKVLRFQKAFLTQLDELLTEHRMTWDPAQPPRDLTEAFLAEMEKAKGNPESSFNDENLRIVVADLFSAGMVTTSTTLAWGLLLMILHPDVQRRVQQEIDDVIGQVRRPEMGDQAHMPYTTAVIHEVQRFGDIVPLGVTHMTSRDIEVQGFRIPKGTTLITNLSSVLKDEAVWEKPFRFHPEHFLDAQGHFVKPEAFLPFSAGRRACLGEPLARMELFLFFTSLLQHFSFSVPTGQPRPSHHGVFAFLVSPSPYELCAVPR
Sequence of Cytochrome P450 3A4 (P08684 whole entry): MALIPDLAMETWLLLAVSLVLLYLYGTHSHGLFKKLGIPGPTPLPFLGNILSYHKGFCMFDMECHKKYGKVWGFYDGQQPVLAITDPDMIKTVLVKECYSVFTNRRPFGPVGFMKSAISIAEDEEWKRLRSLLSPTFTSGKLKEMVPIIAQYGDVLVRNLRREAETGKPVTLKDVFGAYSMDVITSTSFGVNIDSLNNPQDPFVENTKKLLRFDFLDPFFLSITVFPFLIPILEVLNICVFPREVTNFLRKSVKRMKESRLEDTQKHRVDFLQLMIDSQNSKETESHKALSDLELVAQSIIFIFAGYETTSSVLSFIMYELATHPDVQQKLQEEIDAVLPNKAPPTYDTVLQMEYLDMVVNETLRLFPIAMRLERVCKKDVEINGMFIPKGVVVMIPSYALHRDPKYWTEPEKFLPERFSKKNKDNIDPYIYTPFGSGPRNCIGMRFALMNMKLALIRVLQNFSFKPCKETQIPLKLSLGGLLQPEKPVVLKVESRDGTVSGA
Sequence of Cytochrome P450 2C9 (P11712 whole entry): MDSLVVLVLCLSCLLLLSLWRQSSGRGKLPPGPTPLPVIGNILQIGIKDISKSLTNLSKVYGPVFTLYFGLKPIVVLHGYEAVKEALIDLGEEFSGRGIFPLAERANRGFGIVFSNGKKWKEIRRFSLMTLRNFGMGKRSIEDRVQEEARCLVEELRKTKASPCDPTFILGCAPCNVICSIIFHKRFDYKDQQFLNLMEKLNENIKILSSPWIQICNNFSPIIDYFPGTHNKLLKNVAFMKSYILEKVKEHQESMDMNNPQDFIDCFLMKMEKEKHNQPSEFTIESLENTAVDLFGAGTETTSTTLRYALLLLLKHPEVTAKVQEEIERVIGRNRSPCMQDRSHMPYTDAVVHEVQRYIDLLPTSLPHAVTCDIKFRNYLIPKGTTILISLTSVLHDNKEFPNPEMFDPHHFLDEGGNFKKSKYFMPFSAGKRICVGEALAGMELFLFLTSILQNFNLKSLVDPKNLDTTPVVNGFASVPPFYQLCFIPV

Structure (SMILES): COc1cncc(-c2cnc(C(C)(C)N3CCN(C[C@@H](O)C[C@@H](Cc4ccccc4)C(=O)N[C@H]4c5ccccc5OC[C@H]4O)[C@H](C(=O)NCC(F)(F)F)C3)o2)c1
- bioavailability [1]: 40.5%
- Clp (Rhesus monkey [2]): 33 mL/min/kg
- Cmax [3]: 100 nM
- Clp (Rattus norvegicus [4]): 104 mL/min/kg
- CLint scaled [5]: 13 mL/min/kg
- IC50 (Cytochrome P450 2C9): 30000 nM
- IC95 (MT4 [6]): 31 nM
- CLint [7]: 87 mL/min/kg
- Cmax [8]: 4300 nM
- IC95 (MT4 [9]): 15 nM
- AUC (Rattus norvegicus [10]): 0.03 µM·h
- IC50 (Cytochrome P450 3A4): 40 nM
- AUC [11]: 15.7 µM·h
- bioavailability [12]: 2.2%
- AUC [13]: 4.02 µM·h
- bioavailability [14]: 9.2%
- IC95 (MT4 [15]): ≤ 8 nM
- Cmax [16]: 40 nM
- half-life [17]: 1.22 h
- CLint [18]: 67 mL/min/kg
- Cmax [19]: 6880 nM
- CL/F [20]: 18 mL/min/kg
- half-life [21]: 1.02 h
- bioavailability [22]: 1.5%
- bioavailability [23]: 47.2%
- CLint [24]: 120 mL/min/kg
- Cmax [25]: 3060 nM
- bioavailability [26]: 30%
- half-life [27]: 0.433 h
- IC95 (MT4 [28]): 15 nM
- IC50 [29]: 0.02 nM
- AUC [30]: 0.38 µM·h
- IC50 (Cytochrome P450 2D6): 8700 nM
- AUC (Rhesus monkey [31]): 0.12 µM·h
- Cmax [32]: 370 nM

Structure (SMILES): CC(C)(c1ncc(-c2ccccn2)o1)N1CCN(C[C@@H](O)C[C@@H](Cc2ccccc2)C(=O)N[C@H]2c3ccccc3OC[C@H]2O)[C@H](C(=O)NCC(F)(F)F)C1
- CLint scaled [5]: 500 mL/min/kg
- IC50 (Cytochrome P450 2C9): 28000 nM
- IC95 (MT4 [6]): 15 nM
- IC95 (MT4 [9]): 62 nM
- IC50 (Cytochrome P450 3A4): 5000 nM
- IC95 (MT4 [15]): ≤ 8 nM
- IC95 (MT4 [28]): 31 nM
- IC50 [29]: 0.04 nM
- IC50 (Cytochrome P450 2D6): 22200 nM

Structure (SMILES): CC(C)(c1ncc(-c2cccnc2)o1)N1CCN(C[C@@H](O)C[C@@H](Cc2ccccc2)C(=O)N[C@H]2c3ccccc3OC[C@H]2O)[C@H](C(=O)NCC(F)(F)F)C1
- CLint scaled [5]: 27 mL/min/kg
- IC50 (Cytochrome P450 2C9): 33000 nM
- IC95 (MT4 [6]): 31 nM
- Cmax [8]: 3800 nM
- IC95 (MT4 [9]): 125 nM
- IC50 (Cytochrome P450 3A4): 110 nM
- IC95 (MT4 [15]): ≤ 8 nM
- CL/F [20]: 21 mL/min/kg
- half-life [21]: 1.57 h
- bioavailability [26]: 10%
- IC95 (MT4 [28]): 31 nM
- IC50 [29]: 0.04 nM
- IC50 (Cytochrome P450 2D6): 10500 nM

Structure (SMILES): O=C(N[C@H]1c2ccccc2OC[C@H]1O)[C@H](Cc1ccccc1)C[C@H](O)CN1CCN(Cc2ccc(-c3ccccn3)o2)C[C@H]1C(=O)NCC(F)(F)F
- IC95 (MT4 [6]): 15 nM
- IC95 (MT4 [9]): 15 nM
- IC95 (MT4 [15]): ≤ 8 nM
- IC95 (MT4 [28]): 31 nM
- IC50 [29]: 0.05 nM

Structure (SMILES): O=C(N[C@H]1c2ccccc2OC[C@H]1O)[C@H](Cc1ccccc1)C[C@H](O)CN1CCN(Cc2ncc(-c3cccnc3)o2)C[C@H]1C(=O)NCC(F)(F)F
- IC95 (MT4 [6]): 125 nM
- IC95 (MT4 [9]): 250 nM
- IC95 (MT4 [15]): 27 nM
- IC95 (MT4 [28]): 125 nM
- IC50 [29]: 0.14 nM
- IC95 (MT4 [33]): 62 nM

Structure (SMILES): O=C(N[C@H]1c2ccccc2OC[C@H]1O)[C@H](Cc1ccccc1)C[C@H](O)CN1CCN(Cc2ncc(-c3ccncc3)o2)C[C@H]1C(=O)NCC(F)(F)F
- IC95 (MT4 [6]): 250 nM
- IC95 (MT4 [9]): 125 nM
- IC95 (MT4 [15]): 23 nM
- IC95 (MT4 [28]): 125 nM
- IC50 [29]: 0.1 nM
- IC95 (MT4 [33]): 62 nM

Structure (SMILES): CC(C)(c1ncc(-c2cnccc2Cl)o1)N1CCN(C[C@@H](O)C[C@@H](Cc2ccccc2)C(=O)N[C@H]2c3ccccc3OC[C@H]2O)[C@H](C(=O)NCC(F)(F)F)C1
- CLint scaled [5]: 35 mL/min/kg
- IC50 (Cytochrome P450 2C9): 21000 nM
- Cmax [8]: 1000 nM
- IC95 (MT4 [9]): 31 nM
- IC50 (Cytochrome P450 3A4): 40 nM
- IC95 (MT4 [15]): ≤ 8 nM
- CL/F [20]: 19 mL/min/kg
- half-life [21]: 1.53 h
- bioavailability [26]: 8%
- IC95 (MT4 [28]): 16 nM
- IC50 [29]: 0.02 nM
- IC50 (Cytochrome P450 2D6): 4170 nM

Structure (SMILES): CC(C)(C)NC(=O)[C@@H]1CN(Cc2cccnc2)CCN1C[C@@H](O)C[C@@H](Cc1ccccc1)C(=O)N[C@H]1c2ccccc2C[C@H]1O
- IC95 (MT4 [6]): > 1000 nM
- IC95 (MT4 [9]): > 1000 nM
- IC95 (MT4 [15]): 50 nM
- IC95 (MT4 [28]): > 1000 nM
- IC95 (MT4 [33]): 400 nM

Structure (SMILES): O=C(N[C@H]1c2ccccc2OC[C@H]1O)[C@H](Cc1ccccc1)C[C@H](O)CN1CCN(Cc2ncc(-c3ccccn3)o2)C[C@H]1C(=O)NCC(F)(F)F
- IC95 (MT4 [6]): 125 nM
- IC95 (MT4 [9]): 125 nM
- IC95 (MT4 [15]): 23 nM
- IC50 [29]: 0.13 nM
- IC95 (MT4 [33]): 31 nM
